Active and inactive are the calls of the source. The rule behind the calls is not given here.
Assays:
[1] = AUC(0 to infinity) in human at 175 mg, po administered for 8 days by LC-MS/MS analysis; assay type: ADME, organism-based; conditions: in vivo, time 8 day
In short: (§1)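 Steady-state plasma sampling on cycle 1 day 8 in patients, predose and 0.25, 0.5, 0.75, 1, 2, 4 and 6 h post-dose, into lithium heparin. Plasma was stored at -80°C. Drug was quantified by validated LC-MS/MS against a stable labeled internal standard, using only values at or above LLOQ and nominal sampling times.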

[2] = target: Tyrosine-protein kinase BTK (Homo sapiens) (UniProt Q06187); conditions: Platelet, dose 25-1000 nM, time 30.0 min
[3] = Half life in human at 100 mg, po BID administered for 8 days by LC-MS/MS analysis; assay type: ADME, organism-based; conditions: in vivo, time 8 day; in short: as §1
[4] = target: Proto-oncogene tyrosine-protein kinase Src (Homo sapiens, UniProt P12931); test: Inhibition of recombinant SRC (unknown origin) preincubated for 1 hr in presence of ATP by Z-Lyte assay
[5] = AUC(0 to 24 hrs) in human at 250 mg, po administered for 8 days by LC-MS/MS analysis; assay type: ADME, organism-based; conditions: in vivo, time 8 day; in short: as §1
[6] = AUC(0 to 12 hrs) in human at 100 mg, po administered for 8 days by LC-MS/MS analysis; assay type: ADME, organism-based; conditions: in vivo, time 8 day; in short: as §1
[7] = AUC(0 to 24 hrs) in human at 400 mg, po administered for 8 days by LC-MS/MS analysis; assay type: ADME, organism-based; conditions: in vivo, time 8 day; in short: as §1
[8] = Apparent volume of distribution during terminal phase in human at 100 mg, po administered for 8 days by LC-MS/MS analysis; assay type: ADME, organism-based; conditions: in vivo, time 8 day, read-out: Vz/F; in short: as §1
[9] = target: Tyrosine-protein kinase Yes (Homo sapiens, UniProt P07947); test: Inhibition of recombinant YES1 (unknown origin) […] by Z-Lyte assay
In short: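 Recombinant YES1 run in a Z'-LYTE assay. Compound preincubated with kinase for 1 h before ATP was added to start the reaction. IC50 derived from independent experiments run head-to-head with the comparator.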

[10] = AUC(0 to infinity) in human at 250 mg, po administered for 8 days by LC-MS/MS analysis; assay type: ADME, organism-based; conditions: in vivo, time 8 day; in short: as §1
[11] = Terminal elimination half life in human at 175 mg, po administered for 8 days by LC-MS/MS analysis; assay type: ADME, organism-based; conditions: in vivo, time 8 day, read-out: LambdaZ (converted)
[12] = AUC(0 to 12 hrs) in human at 250 mg, po administered for 8 days by LC-MS/MS analysis; assay type: ADME, organism-based; conditions: in vivo, time 8 day; in short: as §1
[13] = AUC(0 to 24 hrs) in human at 100 mg, po BID administered for 8 days by LC-MS/MS analysis; assay type: ADME, organism-based; conditions: in vivo, time 8 day; in short: as §1
[14] = Drug exposure in human administered for 6 hrs by LC-MS/MS analysis; assay type: ADME; conditions: po, dose 100-400 mg
[15] = Apparent oral clearance in human at 250 mg, po administered for 8 days by LC-MS/MS analysis; assay type: ADME, organism-based; conditions: in vivo, time 8 day; in short: as §1
[16] = Tmax in human at 100 mg, po BID administered for 8 days by LC-MS/MS analysis; assay type: ADME, organism-based; conditions: in vivo, time 8 day
In short: (§2)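 Patient plasma sampled on cycle 1 day 8 at predose and 0.25, 0.5, 0.75, 1, 2, 4 and 6 h post-dose, in lithium heparin. […] Tmax read directly from each individual's data; summarized descriptively.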

[17] = AUC(0 to 24 hrs) in human at 175 mg, po administered for 8 days by LC-MS/MS analysis; assay type: ADME, organism-based; conditions: in vivo, time 8 day; in short: as §1
[18] = AUC(0 to 6 hrs) in human at 250 mg, po administered for 8 days by LC-MS/MS analysis; assay type: ADME, organism-based; conditions: in vivo, time 8 day; in short: as §1
[19] = AUC(0 to 12 hrs) in human at 175 mg, po administered for 8 days by LC-MS/MS analysis; assay type: ADME, organism-based; conditions: in vivo, time 8 day; in short: as §1
[20] = target: Tyrosine-protein kinase Lyn (Homo sapiens, UniProt P07948); test: Inhibition of recombinant LYN (unknown origin) preincubated for 1 hr in presence of ATP by Z-Lyte assay
In short: (§3)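 Recombinant kinase activity was measured by Z'-LYTE with ATP at each enzyme's Km. Inhibitor came from a 10 mM DMSO stock and was tested at 10 concentrations. Compound was preincubated with kinase for 1 h before ATP addition started the reaction, for about 2 h total compound-kinase exposure. IC50 is from 2–3 independent experiments.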

[21] = target: Tyrosine-protein kinase Fyn (Homo sapiens, UniProt P06241); test: Inhibition of recombinant FYN (unknown origin) preincubated for 1 hr […] by Z-Lyte assay; in short: as §3
[22] = Apparent volume of distribution during terminal phase in human at 175 mg, po administered for 8 days by LC-MS/MS analysis; assay type: ADME, organism-based; conditions: in vivo, time 8 day, read-out: Vz/F; in short: as §1
[23] = Apparent oral clearance in human at 175 mg, po administered for 8 days by LC-MS/MS analysis; assay type: ADME, organism-based; conditions: in vivo, time 8 day; in short: as §1
[24] = Terminal elimination half life in human at 100 mg, po BID administered for 8 days by LC-MS/MS analysis; assay type: ADME, organism-based; conditions: in vivo, time 8 day, read-out: LambdaZ (converted)
[25] = AUC(0 to infinity) in human at 400 mg, po administered for 8 days by LC-MS/MS analysis; assay type: ADME, organism-based; conditions: in vivo, time 8 day; in short: as §1
[26] = Terminal elimination half life in human at 100 mg, po administered for 8 days by LC-MS/MS analysis; assay type: ADME, organism-based; conditions: in vivo, time 8 day, read-out: LambdaZ (converted)
[27] = AUC(0 to 6 hrs) in human at 100 mg, po BID administered for 8 days by LC-MS/MS analysis; assay type: ADME, organism-based; conditions: in vivo, time 8 day; in short: as §1
[28] = AUC(0 to infinity) in human at 100 mg, po administered for 8 days by LC-MS/MS analysis; assay type: ADME, organism-based; conditions: in vivo, time 8 day; in short: as §1
[29] = Cmax in human at 175 mg, po administered for 8 days by LC-MS/MS analysis; assay type: ADME, organism-based; conditions: in vivo, time 8 day; in short: as §1
[30] = Drug accumulation in human at 100 to 400 mg, po administered for 6 hrs by LC-MS/MS analysis; assay type: ADME, organism-based; conditions: in vivo, dose 100-400 mg
[31] = Tmax in human at 175 mg, po administered for 8 days by LC-MS/MS analysis; assay type: ADME, organism-based; conditions: in vivo, time 8 day; in short: as §2

Sequence of Tyrosine-protein kinase Yes (P07947 whole entry): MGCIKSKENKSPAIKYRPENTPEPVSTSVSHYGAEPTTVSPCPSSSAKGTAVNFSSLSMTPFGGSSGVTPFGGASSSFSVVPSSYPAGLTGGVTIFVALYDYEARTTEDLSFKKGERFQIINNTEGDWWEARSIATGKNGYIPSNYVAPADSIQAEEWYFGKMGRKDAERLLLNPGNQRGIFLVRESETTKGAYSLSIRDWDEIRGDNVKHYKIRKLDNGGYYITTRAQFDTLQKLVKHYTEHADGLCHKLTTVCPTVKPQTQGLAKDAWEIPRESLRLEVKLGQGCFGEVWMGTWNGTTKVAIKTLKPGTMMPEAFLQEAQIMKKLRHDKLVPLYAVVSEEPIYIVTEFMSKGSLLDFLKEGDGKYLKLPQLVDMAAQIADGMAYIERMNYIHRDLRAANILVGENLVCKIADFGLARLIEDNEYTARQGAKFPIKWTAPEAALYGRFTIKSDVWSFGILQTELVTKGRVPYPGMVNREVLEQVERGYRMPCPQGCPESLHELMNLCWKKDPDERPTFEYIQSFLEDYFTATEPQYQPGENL
Sequence of Proto-oncogene tyrosine-protein kinase Src (P12931 2-536 limits assumed): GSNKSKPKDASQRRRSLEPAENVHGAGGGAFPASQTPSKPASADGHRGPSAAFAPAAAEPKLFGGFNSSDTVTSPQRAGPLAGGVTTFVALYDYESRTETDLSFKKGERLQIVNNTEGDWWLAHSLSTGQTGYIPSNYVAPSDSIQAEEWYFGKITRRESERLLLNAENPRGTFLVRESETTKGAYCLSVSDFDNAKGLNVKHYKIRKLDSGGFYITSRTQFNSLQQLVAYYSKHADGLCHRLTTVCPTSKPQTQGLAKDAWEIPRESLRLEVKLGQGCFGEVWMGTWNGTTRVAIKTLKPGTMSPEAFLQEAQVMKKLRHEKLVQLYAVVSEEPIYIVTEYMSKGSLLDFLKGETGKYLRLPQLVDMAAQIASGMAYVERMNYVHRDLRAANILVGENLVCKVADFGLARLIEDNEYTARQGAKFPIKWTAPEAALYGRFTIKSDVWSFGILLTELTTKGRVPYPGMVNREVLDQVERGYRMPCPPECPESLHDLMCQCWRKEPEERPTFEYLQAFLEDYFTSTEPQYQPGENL
Sequence of Tyrosine-protein kinase BTK (Homo sapiens) (Q06187 whole entry): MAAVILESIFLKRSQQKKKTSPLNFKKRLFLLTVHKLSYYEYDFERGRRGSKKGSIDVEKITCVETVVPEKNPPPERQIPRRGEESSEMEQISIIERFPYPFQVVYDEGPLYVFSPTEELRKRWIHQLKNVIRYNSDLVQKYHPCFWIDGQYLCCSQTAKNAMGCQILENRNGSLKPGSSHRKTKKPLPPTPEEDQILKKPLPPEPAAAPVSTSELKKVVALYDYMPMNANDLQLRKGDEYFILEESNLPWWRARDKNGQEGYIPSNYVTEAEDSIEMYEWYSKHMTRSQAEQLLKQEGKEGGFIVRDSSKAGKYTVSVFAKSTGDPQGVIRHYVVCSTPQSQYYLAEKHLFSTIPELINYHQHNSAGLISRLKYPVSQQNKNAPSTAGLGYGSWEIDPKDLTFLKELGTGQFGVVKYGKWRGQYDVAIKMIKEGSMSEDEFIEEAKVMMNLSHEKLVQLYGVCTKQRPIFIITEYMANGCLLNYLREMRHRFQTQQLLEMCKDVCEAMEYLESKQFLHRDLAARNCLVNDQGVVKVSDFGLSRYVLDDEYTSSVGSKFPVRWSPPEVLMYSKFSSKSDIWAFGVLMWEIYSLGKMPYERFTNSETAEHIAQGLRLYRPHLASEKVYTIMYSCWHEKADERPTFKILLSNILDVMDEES
Sequence of Tyrosine-protein kinase Fyn (P06241 whole entry): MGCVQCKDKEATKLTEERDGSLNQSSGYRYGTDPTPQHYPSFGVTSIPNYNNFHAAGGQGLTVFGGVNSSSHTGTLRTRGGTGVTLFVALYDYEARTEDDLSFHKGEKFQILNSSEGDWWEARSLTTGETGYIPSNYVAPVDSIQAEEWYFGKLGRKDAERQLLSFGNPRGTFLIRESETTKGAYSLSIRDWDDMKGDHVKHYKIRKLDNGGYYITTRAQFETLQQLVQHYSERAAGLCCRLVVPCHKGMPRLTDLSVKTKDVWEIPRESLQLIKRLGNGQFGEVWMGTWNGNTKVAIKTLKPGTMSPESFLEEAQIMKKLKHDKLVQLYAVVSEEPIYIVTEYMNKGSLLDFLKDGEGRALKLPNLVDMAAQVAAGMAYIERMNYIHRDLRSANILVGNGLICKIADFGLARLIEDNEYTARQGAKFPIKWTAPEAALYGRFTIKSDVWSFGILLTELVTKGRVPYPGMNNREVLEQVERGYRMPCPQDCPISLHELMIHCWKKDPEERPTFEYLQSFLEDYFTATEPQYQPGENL
Sequence of Tyrosine-protein kinase Lyn (P07948 whole entry): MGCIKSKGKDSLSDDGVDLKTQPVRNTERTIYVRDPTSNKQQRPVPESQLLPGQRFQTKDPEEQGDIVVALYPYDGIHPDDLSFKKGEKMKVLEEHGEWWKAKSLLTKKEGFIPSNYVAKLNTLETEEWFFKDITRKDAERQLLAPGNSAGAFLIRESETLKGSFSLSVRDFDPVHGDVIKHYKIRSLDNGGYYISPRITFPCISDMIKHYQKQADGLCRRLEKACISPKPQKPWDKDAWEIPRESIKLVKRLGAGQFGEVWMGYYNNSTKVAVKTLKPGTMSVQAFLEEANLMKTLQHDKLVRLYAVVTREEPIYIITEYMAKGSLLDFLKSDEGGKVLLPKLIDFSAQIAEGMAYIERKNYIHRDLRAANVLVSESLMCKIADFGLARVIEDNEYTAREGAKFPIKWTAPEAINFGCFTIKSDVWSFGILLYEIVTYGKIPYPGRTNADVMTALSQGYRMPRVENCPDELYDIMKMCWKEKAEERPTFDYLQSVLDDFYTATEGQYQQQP

AUC(0-inf) [1]: 1160 ng·h/mL
inhibition [2]: inactive
half-life [3]: 1.13 h
IC50 [4]: > 1000 nM
AUC at 192 h [5]: 2310 ng·h/mL
AUC at 192 h [6]: 602 ng·h/mL
AUC at 192 h [7]: 1870 ng·h/mL
Vd/F [8]: 308 L
IC50 [9]: > 1000 nM
AUC(0-inf) [10]: 2310 ng·h/mL
k el at 192 h [11]: 0.000194 s⁻¹
AUC at 192 h [12]: 2310 ng·h/mL
AUC at 192 h [13]: 1850 ng·h/mL
Drug uptake [14]: Dose-Dependent Effect
CL/F [15]: 2170 mL/min
Tmax [16]: 1 h
AUC at 192 h [17]: 1160 ng·h/mL
AUC at 192 h [18]: 1990 ng·h/mL
AUC at 192 h [19]: 1160 ng·h/mL
IC50 [20]: > 1000 nM
IC50 [21]: > 1000 nM
Vd/F [22]: 317 L
CL/F [23]: 3550 mL/min
k el at 192 h [24]: 0.000188 s⁻¹
AUC(0-inf) [25]: 1870 ng·h/mL
k el at 192 h [26]: 0.00017 s⁻¹
AUC at 192 h [27]: 826 ng·h/mL
AUC(0-inf) [28]: 603 ng·h/mL
Cmax [29]: 805 ng/mL
Drug uptake [30]: Not Active
Tmax [31]: 0.64 h
Structure (SMILES): CC#CC(=O)N1CCC[C@H]1c1nc(-c2ccc(C(=O)Nc3ccccn3)cc2)c2c(N)nccn12 [ACALABRUTINIB]

— ChEMBL document CHEMBL5705904 (N Engl J Med, 2016)
